Legend:
[1] = tested on: MCF7; assay: inhibitory activity against multi drug resistant MCF cell line.; assay type: functional; conditions: Homo sapiens, in the assay text read “MCF7 cell line” for “multi drug resistant MCF cell line”
Outline: (§1)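 Tested in the NCI human cell line panel. GI50 = drug concentration (nM) giving growth inhibition to 50% of controls; values below 10 nM were taken as 10 nM in calculations.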

[2] = tested on: HCT-116; assay: inhibitory activity against colon HCT116 cell line.; assay type: functional; conditions: Homo sapiens; outline: as §1
[3] = tested on: Jurkat; assay: Ratio of inhibitory activity against doxorubicin resistant jurkat cells to inhibitory activity against wild type human jurkat cells; assay type: functional
Outline: (§2)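 Wild-type Jurkat (JLC) and its amsacrine-resistant (JLA) or doxorubicin-resistant (JLD) sublines each seeded at 3.75 × 10^3 cells/well, 4 days with drug, sulforhodamine read-out. IC50 (nM) for 50% of control cell number; ratio = resistant-line IC50 divided by JLC IC50. Duplicate assays, CV ca. 25%.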

[4] = tested on: CAKI-1; assay: inhibitory activity against renal tumor […] cell line.; assay type: functional; conditions: Homo sapiens; outline: as §1
[5] = tested on: HT-29; assay: inhibitory activity against colon HT-29 cell line.; assay type: functional; conditions: Homo sapiens; outline: as §1
[6] = tested on: Jurkat; assay: Ratio of inhibitory activity against amsacrine resistant jurkat cells to inhibitory activity against wild type human jurkat cells; assay type: functional; outline: as §2
[7] = tested on: NCI/ADR-RES; assay: inhibitory activity against multi drug resistant NCI/ADR cell line.; assay type: functional; conditions: Homo sapiens; outline: as §1
[8] = tested on: P388; assay: Inhibitory activity against Murine […]; assay type: functional, cell-based; conditions: Mus musculus
Outline: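 Murine P388 leukemia cells seeded at 4.5 × 10^3 cells/well, cultured 3 days with drug; growth measured by [3H]TdR uptake. IC50 = drug concentration (nM) reducing cell number to 50% of controls. Independent assays in duplicate, CV ca. 25%.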

[9] = tested on: Jurkat; assay: Concentration required to inhibit 50% growth of human Jurkat cells; assay type: functional, cell-based
Outline: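 Jurkat leukemia (JLC) cells seeded at 3.75 × 10^3 cells/well and exposed to drug for 4 days; growth measured by sulforhodamine assay. IC50 = drug concentration (nM) reducing cell number to 50% of control cultures. Independent assays in duplicate, coefficients of variation ca. 25%.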

[10] = tested on: Lewis lung carcinoma cell line; assay: Inhibitory activity of tested against Murine Lewis lung carcinoma; assay type: functional, cell-based; conditions: Mus musculus
Outline: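 Lewis lung carcinoma (LLTC) cells at 10^3 cells/well, 4-day continuous drug exposure, growth read by sulforhodamine assay. IC50 (nM) = concentration giving 50% of control cell number. Duplicate independent assays, CV ca. 25%.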

[11] = tested on: SK-OV-3; assay: inhibitory activity against ovarian carcinoma SKOV3 cell line.; assay type: functional; conditions: Homo sapiens; outline: as §1

SMILES | GI50 [1] [nM] | GI50 [2] [nM] | Ratio [3] | GI50 [4] [nM] | GI50 [5] [nM] | Ratio [6] | GI50 [7] [nM] | IC50 [8] [nM] | IC50 [9] [nM] | IC50 [10] [nM] | GI50 [11] [nM]
CN(CCCNC(=O)c1cccc2cc3cccc(Br)c3nc12)CCCNC(=O)c1cccc2cc3cccc(Br)c3nc12 | 13 | < 10 | 0.9 | < 10 | < 10 | 0.4 | 110 | 15 | 24 | 6 | 166
CN(CCCNC(=O)c1cccc2cc3cccc(-c4ccccc4)c3nc12)CCCNC(=O)c1cccc2cc3cccc(-c4ccccc4)c3nc12 | 1020 | 5060 | 0.8 | 12000 | 1620 | 0.5 | 1790 | 1230 | 2540 | 1080 | 12000
Cc1ccc2cc3ccccc3nc2c1C(=O)NCCCN(C)CCCNC(=O)c1c(C)ccc2cc3ccccc3nc12 | 3030 | 446 | 1 | 6360 | 1430 | 0.9 | 16000 | 3500 | 1300 | 2400 | 13000
CN(CCCNC(=O)c1c(Cl)ccc2cc3ccccc3nc12)CCCNC(=O)c1c(Cl)ccc2cc3ccccc3nc12 | 488 | 171 | 1.2 | 4580 | 727 | 0.9 | 37000 | > 200000 | 900 | 2980 | 8380
CN(CCCNC(=O)c1cccc2cc3c(Cl)cccc3nc12)CCCNC(=O)c1cccc2cc3c(Cl)cccc3nc12 | 614 | 216 | 1.2 | 450 | 120 | 0.8 | 624 | 750 | 238 | 123 | 1070
Cc1ccc(C(=O)NCCCN(C)CCCNC(=O)c2ccc(C)c3cc4ccccc4nc23)c2nc3ccccc3cc12 | 54 | < 10 | 1 | 42 | < 10 | 0.6 | 77 | 170 | 41 | 14 | 1170
CCc1cccc2cc3cccc(C(=O)NCCCN(C)CCCNC(=O)c4cccc5cc6cccc(CC)c6nc45)c3nc12 | 265 | 221 | 0.9 | 104 | 1390 | 0.7 | 1340 | 170 | 113 | 27 | 10000
Cc1ccc2nc3c(C(=O)NCCCN(C)CCCNC(=O)c4cccc5cc6cc(C)ccc6nc45)cccc3cc2c1 | 190 | 12 | 1.1 | 268 | 34 | 0.9 | 480 | 270 | 275 | 73 | 1180
CN(CCCNC(=O)c1cccc2cc3cccc(C(F)(F)F)c3nc12)CCCNC(=O)c1cccc2cc3cccc(C(F)(F)F)c3nc12 | 79 | 32 | 1.1 | 600 | 33 | 0.85 | 1290 | 240 | 115 | 39 | 1260
CN(CCCNC(=O)c1cccc2cc3cccc(Cl)c3nc12)CCCNC(=O)c1cccc2cc3cccc(Cl)c3nc12 | 167 | 14 | 1 | 95.9 | 31 | 0.55 | 1200 | 46 | 33 | 8 | 12000
Cc1ccc(C)c2nc3c(C(=O)NCCCN(C)CCCNC(=O)c4cccc5cc6c(C)ccc(C)c6nc45)cccc3cc12 | < 10 | < 10 | 0.7 | < 10 | < 10 | 0.4 | 172 | 24 | 11 | 3.2 | 320
Cc1cccc2nc3c(C(=O)NCCCN(C)CCCNC(=O)c4cccc5cc6c(C)cccc6nc45)cccc3cc12 | 174 | 13 | 1 | 58 | 60 | 0.7 | 1040 | 180 | 71 | 16 | 594
CN(CCCNC(=O)c1cccc2cc3ccc(Cl)cc3nc12)CCCNC(=O)c1cccc2cc3ccc(Cl)cc3nc12 | 13 | < 10 | 0.9 | < 10 | < 10 | 0.5 | 274 | 66 | 51 | 13 | 11000
CN(CCCNC(=O)c1cccc2cc3cccc(F)c3nc12)CCCNC(=O)c1cccc2cc3cccc(F)c3nc12 | < 10 | < 10 | 0.9 | 34 | < 10 | 0.6 | 93 | 16 | 49 | 35 | 845
CN(CCCNC(=O)c1cccc2cc3ccccc3nc12)CCCNC(=O)c1cccc2cc3ccccc3nc12 | 24 | < 10 | 0.8 | 14 | < 10 | 0.7 | 408 | 130 | 110 | 30 | 8570

Reference: ChEMBL document CHEMBL1132256, “Structure-activity relationships for substituted bis(acridine-4-carboxamides): a new class of anticancer agents” (J Med Chem, 1999)
